Measured values as given in PubChem BioAssay AID1217 (Sanford-Burnham Center for Chemical Genomics, 2008).
Hit rate of the full screen: of about 190,000 compounds, about 1,300 (0.68%) were called active. This excerpt belongs to a sample that is enriched for actives. Values without a mark were called inactive.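 How the source made its calls: active means primary screen inhibition at 20 µM above a set limit (cut at about 50% in these data); inactive means the rest.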

system: diaphorase (Clostridium kluyveri); experiment: compounds blocking diaphorase resazurin reduction – biochemical, uHTS, resorufin fluorescence, counter-screen for diaphorase-coupled primary assays, primary screen (AID 1217);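 further: plate controls were DMSO with full reaction for no effect and wells lacking NADH for full effect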; settings: diaphorase resazurin-to-resorufin fluorescence, NADH, 16 min; at 20 µM; stronger effect = higher value; bacterial (C. kluyveri) enzyme, not human
How it was run: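 Assay system: diaphorase enzyme from Clostridium kluyveri. Quantity: enzyme working solution with 0.14 U/mL diaphorase. Schedule: reaction incubation of 16 min at room temperature. Technique: resorufin fluorescence, excitation 544 nm, emission 590 nm. Controls: No-NADH positive control and DMSO neutral control.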

Row | SMILES | inhibition
1 | COc1ccc(C(=O)Nc2cccnc2)cc1C(=O)Nc1cccnc1 | -17.7%
2 | S=C(NCC1CCCO1)N1CCN(c2ccc(Cl)c(Cl)c2)CC1 (stereo not drawn) | 21.1%
3 | COc1ccc(S(=O)(=O)Nc2ccc(O)c(Sc3nc4ccccc4s3)c2)cc1 | 24.7%
4 | O=C(CSc1n[nH]c(-c2cccnc2)n1)Nc1ccnc2ccccc12 | 54% (active)
5 | Cc1ccc(C)c(-n2cc(CN3CCN(C(=O)c4ncn[nH]4)CC3)c(-c3ccccc3)n2)c1 | 13.7%
6 | Cc1ccc(S(=O)(=O)CC(=O)Nc2c(C)n(C)n(-c3ccccc3)c2=O)cc1 | -0.5%
7 | O=C(CN1C(=O)c2cccc3cccc1c23)Nc1ccccc1 | -6.4%
8 | CC(C)CC(=O)NC(=S)NNC(=O)c1cccc([N+](=O)[O-])c1 | 58.7% (active)
9 | O=C(C1CCN(S(=O)(=O)c2ccc(Br)s2)CC1)N1CCN(C2CCCCC2)CC1 | 18.2%
10 | O=C(N1CCCCC1)N1CCN(C(=O)N2CCCCC2)CC1 | -5.4%
11 | COc1ccc(NC(=S)NCCN2CCC(C)CC2)cc1 | -1.3%
12 | O=C(/C=C/c1ccc(F)cc1)NC(=S)NNC(=O)c1cccnc1 | 67.6% (active)
13 | C=CCOc1c(CNn2cn[nH]c2=S)cccc1OC | 39.3%
14 | S=c1[nH]nc(-c2cccs2)n1/N=C/c1cccs1 | 51.3% (active)
15 | c1cnn(-c2cc(N3CCOCC3)ncn2)c1 | 15.6%
16 | Oc1ccccc1/C=N/n1c(-c2cccs2)n[nH]c1=S | 35.3%
17 | O=C(Oc1ccccc1)c1ccc2nccnc2c1 | 6.5%
18 | COc1cccc(OC)c1C(=O)NC(=S)Nc1ccc(N2CCOCC2)c(Cl)c1 | 27.9%
19 | CCCCCCCNc1nc(Cl)nc(NCCO)n1 | -16.1%
20 | CC(=O)c1c(-c2ccccc2)c2ccccc2[nH]c1=O | 17.9%
21 | CN1CCN(CC(=O)Nc2cccc([N+](=O)[O-])c2)CC1 | 12%

Row | SMILES | inhibition
22 | Cc1cc(C)nc(-n2nc(C)cc2NC(=O)c2ccc(F)cc2F)n1 | 3.4%
23 | CCCn1c(SCC(=O)N2CCc3ccccc32)nnc1-c1ccncc1 | 6.2%
24 | Cc1ccc(O)c(NC(=S)NC(=O)COc2ccc(Br)cc2)c1 | 1.8%
25 | COc1ccc(-c2cc(C3CCN(c4ncccc4[N+](=O)[O-])CC3)[nH]n2)cc1 | 52.2% (active)
26 | O=[N+]([O-])c1c(NCCO)cc(Sc2nc3ccccc3s2)c2nonc12 | 58% (active)
27 | CN(CCc1cn[nH]c1)C(=O)CC1C(=O)NCCN1Cc1cccc(Oc2ccccc2)c1 (stereo not drawn) | 8.5%
28 | CCOc1ccc(CN2CCN(Cc3ccc(C)o3)CC2CCO)cc1 (stereo not drawn) | -6.4%
29 | Cc1cc(OCC(=O)NC2CCN(C)CC2)ccc1[N+](=O)[O-] | 3.6%
30 | COc1ccc(NC(=O)Nc2ccc3nc(C)c(C)nc3c2)cc1 | 13.6%
31 | C(=C\c1ccccc1)/CSc1nnc(-c2cccnc2)n1Cc1ccco1 | 53.4% (active)
32 | CCOc1ccc(-n2c(O)c(/C=N/Nc3nnc(C)c(=O)[nH]3)c3ccccc3c2=O)cc1 | 89.8% (active)
33 | CCOC(=O)C1(CC2CCCCO2)CCN(Cc2nc(-c3cccs3)oc2C)CC1 (stereo not drawn) | 56.2% (active)
34 | COc1ccc(C[C@H]2CN3C(=NC[C@H]3C)N2CCNC(=O)CCC2CCCCC2)cc1 | 0.9%
35 | CC(Sc1nc2c([nH]c3ccccc32)c(=O)n1C)c1ccccc1 (stereo not drawn) | 2.9%
36 | COc1ccc(-c2[nH]ncc2/C=N/NC(=O)c2cc(Br)ccc2O)c(OC)c1 | 8.8%
37 | Cc1nc(-c2ccccc2)sc1C(=O)/C=C/c1ccccc1 | 13.8%
38 | COc1ccc2c(c1)C(C)=CC(C)(C)N2C(=O)CNCc1ccc2c(c1)OCO2 | 34.2%
39 | Cc1[nH]n(-c2ccccc2)c(=O)c1/C=N/NC(=O)c1ccoc1C | 50.1% (active)
40 | COC(=O)C1CCN(C(=O)c2cc(=O)[nH]c3ccccc23)CC1 | 6.4%
41 | COc1cc(CNCCN(C)C)ccc1OCc1c(F)cccc1Cl | 3.9%
42 | CCOc1ccccc1Nc1ccc(C(=O)O)cc1[N+](=O)[O-] | 9.2%

Row | SMILES | inhibition
43 | CCCn1c(C)cc(C(=O)COC(=O)c2c(C)nn(-c3ccccc3)c2C)c1C | 18.9%
44 | COc1cccc(-n2cc(C(=O)O)c3ccccc3c2=O)c1 | 6.7%
45 | CC(C)Oc1ccc(CC(=O)NNC(=S)Nc2ccc(Br)cc2)cc1 | -0.6%
46 | C[C@H](NC(=O)c1ccccc1Cl)C(=O)OCCOc1cccc(Cl)c1 | 11.2%
47 | COc1ccc(C(=O)NC(=S)NNC(=O)c2c(-c3ccccc3)noc2C)cc1 | 38.4%
48 | COc1ccc(CN2CCC(c3nc4ccc(Cl)cc4[nH]3)CC2)cc1 | 2.5%
49 | Cc1ccc2[nH]c(=O)c(CN3CCCCC3)c(-c3ccccc3)c2c1 | 68.3% (active)
50 | O=C(CSc1ccc2nnc(-c3ccccc3)n2n1)N1CCCc2ccccc21 | 56.2% (active)
51 | Oc1ccc(/C=N/Nc2ccc(C(F)(F)F)cn2)cc1O | 53.7% (active)
52 | S=C(Cc1ccc(Cl)cc1)N1CCOCC1 | -0.3%
53 | Cc1cc(C)c(C#N)c(SCc2[nH]nc3c2C(c2ccccc2)C(C#N)=C(N)O3)n1 (stereo not drawn) | 53% (active)
54 | CCn1c(=O)cc(O)c2ccccc21 | 8.6%
55 | CN1C(=O)C(CC(=O)Nc2ccccc2)S/C1=N/c1nccs1 (stereo not drawn) | -11.3%
56 | CCc1ccc(C2C(C#N)=C(N)Oc3n[nH]c(CC(=O)OC)c32)cc1 (stereo not drawn) | 4%
57 | COc1ccc(OC)c(C(c2nnnn2C(C)(C)C)N2CCc3ccccc3C2)c1 (stereo not drawn) | 29.8%
58 | COc1ccc(S(=O)(=O)Nc2cccnc2)c(Cl)c1Cl | 77.2% (active)
59 | CC(=O)n1cc([C@H]2C=C(C(=O)N3CCOCC3)O[C@@H](OCc3ccc(CO)cc3)C2)c2ccccc21 | -0.6%
60 | CC(C)C(C)(C#N)NC(=O)CSc1nncn1-c1ccccc1 (stereo not drawn) | 12.5%
61 | Cc1csc(NC(=O)NC2(C(F)(F)F)Oc3ccccc3O2)n1 | 38.6%
62 | O=C1OCC2=C1C(c1ccccc1)CC(=O)N2c1cccc(F)c1 (stereo not drawn) | -4.2%
63 | CC(=O)Nc1cccc(-c2nc3ccccc3s2)c1C | 6.8%

Row | SMILES | inhibition
64 | Cc1cc(C)c2c(-n3cccc3)c(NC(=O)OCc3ccccc3)sc2n1 | 18.4%
65 | Cc1ccnc(Nc2nc3ccccc3s2)n1 | -16.3%
66 | O=C(COC(=O)/C=C/c1cccc(Cl)c1)NCCc1ccccc1 | 8%
67 | CC(=O)NC1C(OCc2ccccc2)OC(COC(C)=O)C(OC(C)=O)C1OC(C)=O (stereo not drawn) | 9%
68 | O=C(C(Cl)Cl)N1CCN(c2ccccn2)CC1 | 3%
69 | C(=N/Nc1cc(N2CCOCC2)nc(N2CCOCC2)n1)/c1ccccc1 | 65.9% (active)
70 | Oc1c(C=Nc2cccc3nsnc23)ccc2ccccc12 | 62.8% (active)
71 | CC(=O)Nc1ccc(S(=O)(=O)N(CCc2ccccc2)CC(=O)N/N=C/c2ccc(C(=O)O)cc2)cc1 | 0.3%
72 | COc1ccc(N2CCN(c3ccc([N+](=O)[O-])nc3)CC2)cc1 | -1%
73 | CC(=O)c1ccc(N2CCN(CC(=O)Nc3ccccc3N3CCOCC3)CC2)cc1 | 4%
74 | CCNc1ccc(C(=O)OCC(=O)N2c3ccccc3NC(=O)C2(C)C)cc1[N+](=O)[O-] | 19.8%
75 | COc1cccc(-n2c(=S)[nH]c3c(oc4ccccc43)c2=O)c1 | 71.4% (active)
76 | Fc1ccccc1N=C1Nc2cccc3cccc1c23 | 12.1%
77 | Cc1cc(C(=O)N/N=C/c2ccc(N3CCOCC3)cc2)c(C)o1 | -7.7%
78 | C/C(=N\NC(=O)OC(C)(C)C)c1ccc[nH]1 | 1.8%
79 | Cc1ccc(N(C(=O)Cc2cccs2)C2C=CS(=O)(=O)C2)cc1Cl (stereo not drawn) | 12.1%
80 | COc1ccc(-c2csc(Nc3ccccn3)n2)cc1 | 10.1%
81 | CCn1c(O)c(N=NC(=O)c2cccc(S(=O)(=O)N3CCCCC3)c2)c2ccccc21 | 29.2%
82 | OC(COc1ccc(CN2CCSCC2)cc1)CN1CCCCC1 (stereo not drawn) | 6.8%
83 | NC(=O)Cc1ccc2sc(-c3ccccc3)nc2c1 | 12.5%
